Results published in ChEMBL document CHEMBL4622994, “Facile Synthesis of Aminomethyl Phosphinate Esters as Serine Protease Inhibitors with Primed Site Interaction” (ACS Med Chem Lett, 2020).
Activity calls are given as the source filed them. The rule behind the calls is not given here.

How the values were obtained:
Bos taurus [1] = species: Bos taurus; assay: Inhibition of bovine chymotrypsin assessed as inactivation constant using flurogenic substrate as chymotrypsin substrate 2 by fluorescence assay
Method in brief: (§1)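 Progress-curve inhibition kinetics for irreversible covalent inhibitors, fitted to a two-step model: reversible non-covalent binding, then irreversible reaction with the enzyme. kinact is the rate constant of the irreversible step at infinite inhibitor concentration. KI is the inhibitor concentration giving an observed rate constant of 1/2 kinact. The kinact/KI ratio expresses overall potency. Inhibitors were tested as diastereomer mixtures; the dilution series spanned 200 to 26.7 μM.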

Bos taurus [2] = species: Bos taurus; assay: Inhibition of bovine chymotrypsin assessed as ratio of Kinact to Ki using flurogenic substrate as chymotrypsin substrate 2 by fluorescence assay; method in brief: as §1
Bos taurus [3] = species: Bos taurus; assay: Inhibition of bovine chymotrypsin at 100 uM preincubated for 30 mins followed by FP-rhodamine addition measured after 30 mins by fluorescence assay
Method in brief: (§2)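 Competitive activity-based protein profiling. Enzyme was treated with compound at 100 μM, or with DMSO control. Residual active enzyme was then labeled with the general serine hydrolase activity-based probe FP-rhodamine and detected by fluorescent labeling.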

[4] = Inhibition of bovine chymotrypsin using flurogenic substrate as chymotrypsin substrate 2 by fluorescence assay; design: species or system Bos taurus; method in brief: as §1
[5] = biological target: T1, Cathepsin G (Homo sapiens) (UniProt P08311); assay: Inhibition of human cathepsin G at 100 uM preincubated for 30 mins followed by FP-rhodamine addition measured after 30 mins by fluorescence assay; method in brief: as §2
T1 sequence (whole entry): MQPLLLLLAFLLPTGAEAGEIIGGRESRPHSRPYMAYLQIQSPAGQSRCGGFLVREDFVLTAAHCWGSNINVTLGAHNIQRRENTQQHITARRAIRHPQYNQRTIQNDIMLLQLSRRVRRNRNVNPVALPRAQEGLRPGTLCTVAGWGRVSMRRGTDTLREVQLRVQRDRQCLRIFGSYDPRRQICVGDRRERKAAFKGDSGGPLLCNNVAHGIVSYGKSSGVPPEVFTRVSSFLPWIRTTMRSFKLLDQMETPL

Sus scrofa [6] = species: Sus scrofa; assay: Inhibition of porcine pancreatic elastase assessed as ratio of Kinact to Ki using flurogenic substrate as elastase substrate V by fluorescence assay; method in brief: as §1
[7] = biological target: T2, Neutrophil elastase (Homo sapiens) (UniProt P08246); assay: Inhibition of human neutrophil Elastase assessed as ratio of Kinact to Ki using flurogenic substrate as elastase substrate V by fluorescence assay; method in brief: as §1
T2 sequence (whole entry): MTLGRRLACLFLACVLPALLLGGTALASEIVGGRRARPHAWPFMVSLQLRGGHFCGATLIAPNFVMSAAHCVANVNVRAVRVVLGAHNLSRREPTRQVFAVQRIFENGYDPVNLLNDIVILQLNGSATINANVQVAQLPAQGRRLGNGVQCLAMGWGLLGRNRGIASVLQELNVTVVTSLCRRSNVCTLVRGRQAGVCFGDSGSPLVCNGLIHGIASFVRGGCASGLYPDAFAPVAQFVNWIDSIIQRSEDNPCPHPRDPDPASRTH

[8] = biological target: T2, Neutrophil elastase (Homo sapiens); assay: Inhibition of human neutrophil Elastase assessed as inactivation constant using flurogenic substrate as elastase substrate V by fluorescence assay; method in brief: as §1
Neutrophil elastase = biological target: T3, Neutrophil elastase (Homo sapiens, UniProt P08246); assay: Inhibition of human neutrophil elastase using flurogenic substrate as elastase substrate V by fluorescence assay; method in brief: as §1
T3 sequence (P08246 whole entry): T2 sequence (whole entry)

[9] = Inhibition of porcine pancreatic elastase using flurogenic substrate as elastase substrate V by fluorescence assay; design: species or system Sus scrofa; method in brief: as §1
Sus scrofa [10] = species: Sus scrofa; conditions: 100 uM
[11] = biological target: T2, Neutrophil elastase (Homo sapiens); assay: Inhibition of human neutrophil Elastase at 100 uM preincubated for 30 mins followed by FP-rhodamine addition measured after 30 mins by fluorescence assay; method in brief: as §2

SMILES | Kinact (Bos taurus [1]) [×10⁻³ /s] | Ratio (Bos taurus [2]) | inhibition (Bos taurus [3]) | Ki [4] [µM] | other results
O=C(NC(c1ccccc1)P(=O)(Oc1ccccc1)c1ccccc1)OCc1ccccc1 (stereo not drawn) | 1.57 | 3.4 ×10³ /M/s | Active | 0.46 | –
O=C(NC(Cc1ccccc1)P(=O)(Oc1ccccc1)c1ccccc1)OCc1ccccc1 (stereo not drawn) | 23 | 16.4 ×10³ /M/s | Active | 1.4 | inhibition [5]: Active
CC(C)CC(NC(=O)OCc1ccccc1)P(=O)(Oc1ccccc1)C(C)(C)C (stereo not drawn) | – | – | inactive | – | –
CCCP(=O)(Oc1ccccc1)C(CC(C)C)NC(=O)OCc1ccccc1 (stereo not drawn) | 2.44 | 188 M⁻¹ s⁻¹ | Active | 13 | –
CC(C)C(NC(=O)OCc1ccccc1)P(=O)(Oc1ccccc1)Oc1ccccc1 (stereo not drawn) | – | – | – | – | Ratio (Sus scrofa [6]): inactive; Ratio [7]: 200 M⁻¹ s⁻¹; Kinact [8]: 0.59 ×10⁻³ /s; Ki (Neutrophil elastase): 2.96 µM
CCCP(=O)(Oc1ccccc1)C(NC(=O)OCc1ccccc1)C(C)C (stereo not drawn) | – | – | inactive | – | –
CC(C)C(NC(=O)OCc1ccccc1)P(=O)(Oc1ccccc1)c1ccccc1 (stereo not drawn) | – | – | Active | 7.42 | Ki [9]: 132 µM; inhibition (Sus scrofa [10]): Active; inhibition [11]: Active; Ki (Neutrophil elastase): 51 µM
CC(C)(C)P(=O)(Oc1ccccc1)C(NC(=O)OCc1ccccc1)c1ccccc1 (stereo not drawn) | – | – | inactive | – | –
O=C(NC(Cc1ccccc1)P(=O)(Oc1ccccc1)Oc1ccccc1)OCc1ccccc1 (stereo not drawn) | 5.63 | 8.1 ×10³ /M/s | – | 0.69 | –
CCCP(=O)(Oc1ccccc1)C(NC(=O)OCc1ccccc1)c1ccccc1 (stereo not drawn) | 5.84 | 404 M⁻¹ s⁻¹ | Active | 14.5 | –
CC(C)C(NC(=O)OCc1ccccc1)P(=O)(Oc1ccccc1)C(C)(C)C (stereo not drawn) | – | – | inactive | – | –
CC(C)CC(NC(=O)OCc1ccccc1)P(=O)(Oc1ccccc1)c1ccccc1 (stereo not drawn) | 21.1 | 978 M⁻¹ s⁻¹ | Active | 21.6 | –
